Hits are enriched below; roughly 4.9% of the tested compounds scored in any of these assays.
APP 5'UTR act – APP 5'UTR luciferase reporter activation; activation, % at 2 µM; SH-SY5Y APP 5'UTR luciferase reporter, luminescence; zero percent = DMSO vehicle wells; hit rate 1% among 190,000;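 active = activation above a set limit, based on mean plus 3 SD of controls, cut at about 140% in these data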
STAT1 act – increases IFN-gamma driven STAT1 reporter signal. AID 932. activation (% of control), % at 5.5 µM. NIH 3T3 STAT1-luciferase reporter, luminescence; 100% = IFN-gamma alone, no compound. hit rate 2.6% among 200,000;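 active = activation above the screen-wide mean activation plus 3 SD, cut at about 130% in these data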;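 note: raw ratio to IFN-gamma control signal so 100% means no change and 0% no light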
STAT3 inh – reduces IL-6 driven STAT3 reporter signal. hit rate 0.89% among 190,000. U3A cells, IL-6 STAT3-luciferase reporter, luminescence; host cell line lacks STAT1. inhibition, % at 5.5 µM;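 active = inhibition above the mean inhibition across all screened compounds plus 3 SD, cut at about 44% in these data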;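 note: 0% = DMSO only wells and 100% = 100 µM nifuroxazide control wells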
STAT1 inh – inhibitors of IFN-gamma induced STAT1 signaling; NIH 3T3 STAT1-luciferase reporter, luminescence; inhibition, % at 5.5 µM; hit rate 0.35% among 200,000;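 active = inhibition above a set limit, the mean inhibition across all tested compounds plus 3 SD, cut at about 34% in these data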;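 note: 0% = IFN-gamma with DMSO and 100% = IFN-gamma with 300 µM nifuroxazide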
NF-kB neuron act – raises NF-kB expression in human neuronal cells. NF-kB reporter expression; stronger effect = higher value. fold change at 12.5 µM. hit rate 1.6% among 190,000. AID 1239; in the data active = fold change above about 3.3
STAT3 act – activators of IL-6 induced STAT3 signaling | activation (% of control), % at 5.6 µM | U3A cells, IL-6 STAT3-luciferase reporter, luminescence; 100% = signal with IL-6 EC80 alone | hit rate 0.91% among 190,000;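 active = activation above the screen-wide mean of compound activation plus 3 SD, cut at about 130% in these data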;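 note: 0% = background luminescence of wells with medium and substrate only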
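Test system: Human STAT1-deficient U3A cells with stable STAT3-luciferase reporter | Also added: Interleukin-6, 33 ng/mL | Timing: Compound pre-incubation 1 h before IL-6, then 6 h stimulation at 37 °C | Technique: Luciferase reporter luminescence | Read-out: Percent of IL-6-only median luminescence | Benchmarks: IL-6-only wells as 100% reference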
* = called active by the depositor.

For CCN1CCN(c2ccc(NC(=O)c3cccc(F)c3)cc2Cl)CC1 the results were APP 5'UTR act 91, STAT1 act 136*, STAT3 inh -9, STAT1 inh -41, NF-kB neuron act 2.1 and STAT3 act 112.
`CCOC(=O)Nc1nc(-c2ccccc2)c(C(=O)c2ccc(Cl)cc2)s1` gave APP 5'UTR act -94, STAT1 act 108, STAT3 inh -4, STAT1 inh -8, NF-kB neuron act 3.9* and STAT3 act 103.
`CC1(C)Cc2ccccc2C2=NNC(=O)C2=N1` gave APP 5'UTR act -1, STAT1 act 139*, STAT3 inh 1, STAT1 inh -42, NF-kB neuron act 0.4 and STAT3 act 102.
COc1cccc(-c2nc(-c3ccccn3)no2)c1 was read as APP 5'UTR act 35, STAT1 act 46, STAT3 inh 95*, STAT1 inh 60*, NF-kB neuron act 0.93 and STAT3 act 19.
`CC(C)[C@H](NC(N)=O)C(=O)Nc1ccc(F)c(Cl)c1` gave APP 5'UTR act 0, STAT1 act 110, STAT3 inh -14, STAT1 inh -11, NF-kB neuron act 1.1 and STAT3 act 118.
Screening O=C(NCc1ccco1)c1cc(-c2ccccc2)on1 returned APP 5'UTR act 68, STAT1 act 131*, STAT3 inh -1, STAT1 inh -34, NF-kB neuron act 4.5* and STAT3 act 103.
`C=CCOc1c(Cl)cc(CNc2ccc(N(C)C)cc2)cc1OC` gave APP 5'UTR act 67, STAT1 act 137*, STAT3 inh -9, STAT1 inh -41, NF-kB neuron act 0.7 and STAT3 act 118.
`COc1ccc2nc(NC(=O)c3ccc4ncsc4c3)sc2c1` gave APP 5'UTR act 116, STAT1 act 142*, STAT3 inh 12, STAT1 inh -46, NF-kB neuron act 1.6 and STAT3 act 94.
`Cc1ccc(Cn2c(SCC(=O)NCC3CCCO3)nc3c2c(=O)n(C)c(=O)n3C)cc1` (configuration not stated) gave APP 5'UTR act 32, STAT1 act 93, STAT3 inh 4, STAT1 inh 6, NF-kB neuron act 0.83 and STAT3 act 98.
For CC(C)c1ccccc1NC(=O)COC(=O)c1ccc(Cl)c(S(=O)(=O)N2CCCCCC2)c1 the results were APP 5'UTR act -2, STAT1 act 104, STAT3 inh -4, STAT1 inh -5, NF-kB neuron act 0.92 and STAT3 act 104.
O=C1c2ccccc2C(=O)C12OC2c1ccc(Cl)cc1Cl (configuration not stated) was read as APP 5'UTR act -25, STAT1 act 100, STAT3 inh 0, STAT1 inh -1, NF-kB neuron act 4.1* and STAT3 act 101.
Screening COc1ccc(NC(=O)c2cccc(OS(=O)(=O)N(C)C)c2)cc1 returned APP 5'UTR act 157*, STAT1 act 110, STAT3 inh 10, STAT1 inh -12, NF-kB neuron act 4.8* and STAT3 act 98.
O=C(COC(=O)CNC(=O)c1ccco1)NCc1ccc(F)cc1 was read as APP 5'UTR act -18, STAT1 act 88, STAT3 inh -17, STAT1 inh 13, NF-kB neuron act 1.2 and STAT3 act 115.
C/C(=N\NC(=O)c1ccc(COc2ccccc2)cc1)c1ccncc1 was read as APP 5'UTR act -14, STAT1 act 101, STAT3 inh 4, STAT1 inh -4, NF-kB neuron act 0.98 and STAT3 act 101.
Screening Cc1ccccc1C(=O)/C=C1/SCC(=O)N1C returned APP 5'UTR act -12, STAT1 act 106, STAT3 inh 16, STAT1 inh -9, NF-kB neuron act 1.1 and STAT3 act 95.
Screening O=C(Nc1nccs1)c1cc2c(s1)CCCCC2 returned APP 5'UTR act 37, STAT1 act 35, STAT3 inh 95*, STAT1 inh 70*, NF-kB neuron act 1.4 and STAT3 act 21.
Screening O=C1CCOc2cc(OCc3ccccc3)ccc21 returned APP 5'UTR act 118, STAT1 act 134*, STAT3 inh 20, STAT1 inh -21, NF-kB neuron act 6.3* and STAT3 act 85.
`Cn1cnc(S(=O)(=O)Nc2ccc(OC(F)(F)F)cc2)c1` gave APP 5'UTR act 2, STAT1 act 108, STAT3 inh 5, STAT1 inh -8, NF-kB neuron act 1.6 and STAT3 act 101.
`O=C(Nc1ccc(Cl)cc1)NC1CCCCC1` gave APP 5'UTR act 46, STAT1 act 138*, STAT3 inh -15, STAT1 inh -43, NF-kB neuron act 2.6 and STAT3 act 115.
COc1ccc(Nc2nc3ccc(OC)cc3s2)cc1 was read as APP 5'UTR act 39, STAT1 act 130*, STAT3 inh 11, STAT1 inh -32, NF-kB neuron act 2.5 and STAT3 act 95.
Screening Cc1ccc(C(=O)NNC(=S)Nc2cccc3ccccc23)s1 returned APP 5'UTR act 150*, STAT1 act 108, STAT3 inh -43, STAT1 inh -9, NF-kB neuron act 2.4 and STAT3 act 134*.
CN(C)Cc1c(-c2ccc(Cl)cc2)nc2ccc(Cl)cn12 was read as APP 5'UTR act 19, STAT1 act 93, STAT3 inh 25, STAT1 inh 7, NF-kB neuron act 0.97 and STAT3 act 82.
Screening CCOc1ccc(CNC(=O)c2ccc(Sc3ccc(C)cc3)c(NC(C)=O)c2)cc1 returned APP 5'UTR act -3, STAT1 act 101, STAT3 inh -2, STAT1 inh -1, NF-kB neuron act 0.85 and STAT3 act 101.
Screening CCN(CC(=O)Nc1ccc(N2CCOCC2)cc1)C(=O)COc1ccccc1OC returned APP 5'UTR act 19, STAT1 act 112, STAT3 inh -4, STAT1 inh -15, NF-kB neuron act 1.2 and STAT3 act 108.
For COc1ccc(C2=NCN(c3ccc(C)cc3)C(=S)N2)cc1 the results were APP 5'UTR act 54, STAT1 act 113, STAT3 inh -10, STAT1 inh -14, NF-kB neuron act 1.8 and STAT3 act 106.
For CCOC(=O)/C(=C\c1ccccc1)C(=O)c1cc(C(C)=O)c(Nc2ccccc2)s1 the results were APP 5'UTR act -11, STAT1 act 79, STAT3 inh 11, STAT1 inh 23, NF-kB neuron act 9.7* and STAT3 act 96.
COc1ccc(S(=O)(=O)N2c3cc(Cl)ccc3Oc3nc4ccccc4nc32)cc1 was read as APP 5'UTR act 17, STAT1 act 95, STAT3 inh -7, STAT1 inh 0, NF-kB neuron act 3.6* and STAT3 act 107.
`O=[N+]([O-])c1ccc(O)c(/C=N/Nc2ccccc2Cl)c1` gave APP 5'UTR act 68, STAT1 act 124, STAT3 inh 25, STAT1 inh -26, NF-kB neuron act 1.3 and STAT3 act 83.
Screening O=C1c2ccccc2CN1CCSC(=S)N1CCSCC1 returned APP 5'UTR act 95, STAT1 act 134*, STAT3 inh 9, STAT1 inh -36, NF-kB neuron act 2.8 and STAT3 act 99.

Screening data as filed in PubChem BioAssay.
